Hits are enriched below; roughly 2.2% of the tested compounds scored in any of these assays.
APP transl inh: APP translation inhibition. SH-SY5Y APP 5'UTR-luciferase reporter, luminescence. inhibition, % at 2 µM. 190,000 tested, 0.82% active;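 active = inhibition above a set limit, derived from the sample mean plus 3 SD, cut at about 45% in these data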
Ba/F3 V617F tox: loss of viability in JAK2V617F-driven Ba/F3 cells | Ba/F3 EpoR-JAK2V617F viability, ATP luminescence | inhibition, % at 5.6 µM | 220,000 tested, 1.1% active;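 active = inhibition above the campaign mean plus 3 SD over all tested compounds, cut at about 24% in these data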;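 also: cytokine-independent growth of Ba/F3 cells driven by EpoR plus mutant JAK2; 0% = DMSO-treated cells and 100% = JAK inhibitor I control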
bCat nuc transl: alters nuclear translocation of beta-catenin in HeLa cells | immunofluorescence imaging | nuclear translocation activity, % at 5 µM | 190,000 tested, 0.3% active | AID 1665;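 active = nuclear translocation activity above 50% at 5 µM, with a well cell count of 50 or more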;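 also: per-cell ratio of nuclear to cytoplasmic median beta-catenin stain intensity; plate controls were DMSO negative control for no effect and GSK-3 inhibitor IX positive control for full effect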
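Test system: human HeLa cells, native beta-catenin. Compound dosing: 5 µM primary single dose, 0.1% DMSO, 0.02–20 µM confirmation series. Incubation: compound exposure 24 h at 37°C. Detection: beta-catenin immunostaining with DAPI counterstain, 20x imaging, 6 fields/well. Read-out basis: Nuclear/cytoplasmic beta-catenin signal ratio, % activation.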
IEC-6 tox: IEC-6 cytotoxicity, counter-screen for KLF5 inhibitors; 290,000 tested, 0.78% active; AID 1825; luminescence viability; inhibition, % at 5 µM; in the data active = inhibition above about 22%;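 also: 0% = plate median of test compound wells and 100% = cytotoxic reference compound wells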
BaF3 parental: counter-screen for JAK2V617F inhibitors: parental Ba/F3 viability inhibitors; CellTiter-Glo ATP luminescence; inhibition, % at 5.6 µM; 220,000 tested, 1.1% active; AID 1486;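 active = inhibition above a per-campaign cutoff, the mean inhibition of all tested compounds plus 3 SD, cut at about 27% in these data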;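 also: 0% = DMSO wells and 100% = JAK Inhibitor I control wells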
MT stabilizer: microtubule stabilization, imaging screen | % tubulin-high responders, % at 10 µM | HeLa tubulin immunostaining HCS, 24 h; share of cells brighter than vehicle mean+2SD | 200,000 tested, 0.83% active | AID 2205;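 active = plate Z-score above 3 for both tubulin-high and condensed-nucleus cell shares, with cell loss under 80%, at 10 µM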;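 also: anti alpha tubulin signal scored within the nucleus-defined area of each cell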
Starred values were filed as active, the others as inactive; / = no result shown.

SMILES	APP transl inh	Ba/F3 V617F tox	bCat nuc transl	IEC-6 tox	BaF3 parental	MT stabilizer
CC(C)c1nnc(NC(=O)CS(=O)(=O)c2ccccc2)s1	/	/	/	4	/	/
CCOc1cccc(CNc2nnnn2C)c1	/	/	/	-6	/	/
CCOc1ccc(CCNc2nc3ccc(C)cc3n3cnnc23)cc1OCC	/	/	/	7	/	/
Cc1cccc(CS(=O)(=O)Cc2ccc(C(=O)NC(C)c3ccccc3)o2)c1 (stereo not given)	/	/	/	-6	/	/
CC(C)C(=O)N1CCN(c2ccccc2NC(=S)NC(=O)Cc2ccccc2)CC1	/	/	/	0	/	/
Cc1ccc(Sc2cc(NCCCO)c([N+](=O)[O-])c3nonc23)cc1	/	6	0	5	4	/
COc1ccccc1NC(=O)c1cnc(Nc2ccccc2OC)c2ccccc12	94*	85*	118*	69*	83*	35*
CCOC(=O)N1CCC(N2CCN(c3ccccc3)CC2)CC1	/	/	/	0	/	/
O=S1(=O)CC2SC(=S)N(Cc3ccccc3)C2C1 (stereo not given)	/	-1	-4	-9	-2	/
CC(=O)c1cc2c(cc1NS(=O)(=O)c1ccccc1C)OCO2	6	-1	0	4	4	3
COc1ccc2[nH]c(C)c(CCN(Cc3cccs3)C(=S)Nc3ccc(F)cc3)c2c1	8	46*	-1	1	50*	3
CCOc1ccccc1C(=O)N(CCC(=O)OC)c1ccccn1	-16	3	0	2	5	2
OCCNc1nc2nonc2nc1NCCO	-24	2	-4	-1	2	9
COc1ccc(S(=O)(=O)N2CCCCC2)cc1NC(=O)c1ccc([N+](=O)[O-])o1	56*	-2	-4	-5	5	8
CCOc1ccc(C(=O)c2ccc(OCC)c(N)c2)cc1N	-29	2	5	8	7	53*
O=C(N/N=C/c1ccc(Cl)cc1Cl)c1n[nH]c2c1CCCC2	10	4	20	8	2	22*
CC(C)(C)c1ccc(C(=O)N2CCCN(c3ccc([N+](=O)[O-])cn3)CC2)cc1	/	2	0	8	-5	/
COc1ccccc1N1C(=O)c2cccc3c(C(=O)O)ccc(c23)C1=O	5	-2	/	-2	3	1
C=CCn1c(=O)c(C(=O)NC2CC2)c(O)c2cc(OC)c(OC)cc21	/	/	/	6	/	/
C=CCNC(=O)CSc1cc([N+](=O)[O-])cc(S(=O)(=O)Cc2ccccc2)c1	-1	-5	-1	2	38*	1
O=C(CNc1ccccc1)N/N=C/c1c[nH]c2ccccc12	8	-3	19	0	0	16*
CN1CCCN(S(=O)(=O)c2ccc3ccccc3c2)CC1	/	/	/	3	/	/
C=C(C)CSc1nc2sc3c(c2c(=O)n1-c1ccccc1)CCN(C)C3	/	/	/	-14	/	/
COc1ccc2nc(NCc3ccccc3)[nH]c2c1	-18	1	12	5	6	43*
COc1ccc(/C=N/n2c(SC)nnc2-c2ccccc2)cc1C	10	7	2	11	8	27*
SMILES	APP transl inh	Ba/F3 V617F tox	bCat nuc transl	IEC-6 tox	BaF3 parental	MT stabilizer
CC1=C/C(=N\OS(=O)(=O)c2ccccc2)C(C)=CC1=O	95*	97*	1	-7	100*	3
Cn1c(-c2ccc(F)cc2)cnc1NCc1cccc(F)c1	-15	-2	38	11	-2	15*
C/C(=C1/SC(N2CCCC2)=NC1=O)c1ccc(Br)cc1	-25	34*	-1	8	28*	3
Nc1nc(N)nc(-c2ccc(Oc3ccccc3)cc2)n1	-12	-1	/	-9	3	2
CCCCCn1ccc(=N)cc1	7	67*	2	-5	62*	3
CCOC(=O)C1=C(C)NC(=S)NC1c1ccc(OCC(=O)N2CCCCCC2)cc1 (stereo not given)	/	/	/	2	/	/
O=C(Cc1ccc(Cl)cc1)Nc1ccc2oc(=O)ccc2c1	/	5	0	9	-6	/
C=CCn1c(SCc2ccccc2Cl)nnc1-c1sc2nc(C)cc(C)c2c1N	/	1	1	4	-4	/
Cc1ccccc1C(N)c1ccncc1 (stereo not given)	/	/	/	1	/	/
COc1cc(C(=O)Nc2ccccc2NC(=O)c2cc(OC)c(OC)c(OC)c2)cc(OC)c1OC	/	/	/	5	/	/
O=S(=O)(c1ccc(F)cc1)c1snnc1-c1ccccc1	93*	61*	1	3	68*	6
Nn1cnnc1SCC(=O)Nc1ccc(C2CCCCC2)cc1	-19	-5	2	2	-2	2
CCCCCCCCCn1ccc(=N)cc1	/	99*	6	54*	96*	/
Cc1cc(C)c2cc(C(=O)Nc3ccc(C)c(F)c3)[nH]c2c1	/	/	/	3	/	/
COc1ccc(O)c(/C=N/NC(=S)Nc2cccc(S(=O)(=O)N(C)C)c2)c1	60*	6	1	0	8	3
O=C(NNC(=O)c1cccnc1SCc1cccc([N+](=O)[O-])c1)c1ccccn1	72*	-2	1	5	9	5
COc1cccc(C(O)c2nccn2Cc2ccccc2)c1OC (stereo not given)	/	/	/	5	/	/
O=C(Nc1nc2ccccc2[nH]1)c1ccc(F)cc1	-107	4	1	6	8	3
COc1ccc(CNCc2ccc3c(c2)OCO3)c(OC)c1OC	/	/	/	-6	/	/
CCOC(=O)c1sc(NS(=O)(=O)c2ccccc2Cl)nc1C	-8	4	-1	3	51*	1
Fc1ccc(CN2CCCCCCC2)cc1	8	-2	/	-4	5	1
Clc1ccc(-c2cn(-c3ccccc3)c3[n+]2CCS3)cc1	-12	54*	3	-2	78*	3
O=C(Oc1ccc(/C=N/NC(=O)c2ccccn2)cc1)c1cccc(F)c1	/	/	/	2	/	/
NNc1nc2sc3c(c2c(=O)n1Cc1ccccc1)CCC3	/	47*	-2	8	34*	/
COc1cc(C(=O)Nc2ccc(N(C)C)cc2)cc(OC)c1OC	-47	-1	36	7	3	26*
COC(=O)c1[nH]c2cccc(OC)c2c1NC(=O)C(C)N1CCC(C)CC1 (stereo not given)	66*	-1	1	3	3	3
CCOC(=O)c1cnc2sc3c(n2c1=O)CCCC3	-25	72*	-4	12	64*	3
CCCCNc1nc2sc3c(c2c(=O)n1-c1cccc(Cl)c1)CCN(C)C3	/	80*	0	-3	68*	/
Cc1nn(-c2ccc(F)cc2)c(Cl)c1/C=C1\C(=O)Nc2ccccc21	21	1	1	-2	5	22*
